# pEC50, pKi: −log10 of the molar value. Activity calls are given as the source filed them. No cut-off for these calls is given here.
# Experiments:
# [1] = system: Trypanosoma brucei brucei; assay: Antitrypanosomal activity against Trypanosoma brucei brucei bloodstream forms assessed as decrease in cell count at 2 times EC50 after 12 hrs by hemocytometric analysis; format: functional, organism-based
# Method in brief: (§1)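 Bloodstream-form T. b. brucei cultures started at 10⁵ cells/mL, with or without a range of compound concentrations (0.05, 0.25, 1 μM for the example shown) present continuously. Cell density tracked over 48 h by manual hemocytometer counts done in triplicate; mean values plotted.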
# [2] = system: Trypanosoma brucei brucei; assay: Antitrypanosomal activity against Trypanosoma brucei brucei bloodstream forms assessed as decrease in cell count at 0.25 uM treated for 48 hrs followed by washout after 4 hrs measured after 44 hrs by hemocytometric analysis; format: functional, organism-based
# Method in brief: (§2)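 T. b. brucei bloodstream forms seeded at 10⁵ cells/mL with 0.25 μM compound; drug removed by centrifugation (1100g) after 30 min or 4 h and cells resuspended in drug-free fresh medium, or fresh medium still containing 0.25 μM compound; drug-free control run alongside. Growth followed over 48 h by microscopic hemocytometer counts in triplicate, averages reported.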
# [3] = system: Trypanosoma brucei brucei; assay: Antitrypanosomal activity against diminazene-, pentamidine-, and melaminophenyl arsenical-resistant HAPT1-deficient Trypanosoma brucei brucei B48 after 3 days by alamar blue assay; format: functional, organism-based; conditions: Trypanosoma brucei, B48, 72 h
# Method in brief: (§3)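 Bloodstream-form T. b. brucei (wild-type s427; TbAT1-KO, made from s427 by TbAT1 deletion; B48, selected from TbAT1-KO in vitro on pentamidine, lacking functional HAPT1). Cells were exposed to compound for 48 h, then resazurin (Alamar blue) was added for a further 24 h. A single fluorescence reading gave EC50.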
# [4] = system: Trypanosoma brucei brucei; assay: Antitrypanosomal activity against Trypanosoma brucei brucei bloodstream forms assessed as decrease in cell count at 0.25 uM treated for 48 hrs followed by washout after 4 hrs by hemocytometric analysis; format: functional, organism-based; method in brief: as §2
# [5] = Cytotoxicity against human HEK cells after 3 days by alamar blue assay; format: cell-based, HEK293; conditions: Homo sapiens, HEK293, 72 h
# Method in brief: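 Human embryonic kidney cells tested by resazurin (Alamar blue) assay: 48 h with compound, then 24 h more after dye addition, single reading; EC₅₀ derived.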
# [6] = system: Trypanosoma brucei brucei; assay: Resistance factor, ratio of EC50 for diminazene-, pentamidine-, and melaminophenyl arsenical-resistant HAPT1-deficient Trypanosoma brucei brucei B48 to EC50 for wild type Trypanosoma brucei brucei Lister 427; format: functional
# Method in brief: (§4)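 Resistance factor is the EC50 in the resistant line (TbAT1-KO or B48) divided by the EC50 in wild-type s427. […] Resistant and wild-type EC50s were compared by Student t-test.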
# [7] = Selectivity index, ratio of EC50 for rat L6 cells to EC50 for Trypanosoma brucei rhodesiense STIB900; format: toxicity, cell-based; conditions: L6 cells, read-out: Ratio EC50
# Method in brief: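 Ratio of EC₅₀ in L6 cells to EC₅₀ against T. b. rhodesiense STIB900, both from Alamar blue assays.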
# [8] = system: Trypanosoma brucei brucei; assay: Antitrypanosomal activity against diminazene aceturate-resistant TbAT1 gene-deficient Trypanosoma brucei brucei AT1-KO after 3 days by alamar blue assay; format: functional, organism-based; conditions: Trypanosoma brucei, AT1-KO, 72 h; method in brief: as §3
# [9] = Selectivity index, ratio of EC50 for human HEK cells to EC50 for wild type Trypanosoma brucei brucei Lister 427; format: toxicity, cell-based, HEK293; conditions: HEK cells, read-out: Ratio EC50
# Method in brief: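 Ratio of EC₅₀ in HEK cells to EC₅₀ in wild-type T. b. brucei s427, both from resazurin assays.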
# [10] = system: Trypanosoma brucei brucei; assay: Antitrypanosomal activity against Trypanosoma brucei brucei bloodstream forms assessed as decrease in cell count at 0.25 uM treated for 48 hrs followed by washout after 30 mins and measured after 48 hrs by hemocytometric analysis; format: functional, organism-based; method in brief: as §2
# [11] = system: Trypanosoma brucei brucei; assay: Antitrypanosomal activity against wild type Trypanosoma brucei brucei Lister 427 after 3 days by alamar blue assay; format: functional, organism-based; conditions: Trypanosoma brucei, Lister 427, 72 h; method in brief: as §3
# [12] = Inhibition of Trypanosoma brucei brucei LAPT1 assessed as [3H]-pentamidine uptake after 120 secs by scintillation counting
# Method in brief: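 LAPT1 transport: late-log trypanosomes from HMI-9/10% FBS culture washed into pH 7.3 HEPES-bicarbonate-glucose buffer; 1 μM final [³H]-pentamidine uptake over 120 s with competitor. Uptake terminated with 2 mM ice-cold pentamidine and oil centrifugation; counted by scintillation, Ki from sigmoid curves; triplicate, at least three separate occasions.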
# [13] = Inhibition of Trypanosoma brucei brucei HAPT1 assessed as [3H]-pentamidine uptake after 60 secs by scintillation counting
# Method in brief: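 HAPT1 transport: late-log T. b. brucei grown in HMI-9 + 10% FBS, washed into HEPES/bicarbonate assay buffer with 14 mM glucose, pH 7.3. [³H]-pentamidine at 30 nM final for 60 s with inhibitor; stopped with 2 mM ice-cold unlabeled pentamidine and spin through oil. Scintillation counting, sigmoid fit for Ki; triplicates, ≥3 independent experiments.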
# [14] = system: Trypanosoma brucei rhodesiense; assay: Antitrypanosomal activity against Trypanosoma brucei rhodesiense STIB900 infected in rat L6 cells after 72 hrs by alamar blue assay; format: functional, organism-based; conditions: Trypanosoma brucei, STIB900, 72 h
# [15] = system: Trypanosoma brucei brucei; assay: Antitrypanosomal activity against Trypanosoma brucei brucei bloodstream forms assessed as decrease in cell count at EC50 after 36 hrs by hemocytometric analysis; format: functional, organism-based; method in brief: as §1
# [16] = system: Trypanosoma brucei brucei; assay: Resistance factor, ratio of EC50 for diminazene aceturate-resistant TbAT1 gene-deficient Trypanosoma brucei brucei AT1-KO to EC50 for wild type Trypanosoma brucei brucei Lister 427; format: functional; method in brief: as §4
# L6 = assay: Cytotoxicity against rat L6 cells after 72 hrs by alamar blue assay; format: cell-based; conditions: Rattus norvegicus, L6, 72 h
smiles,measurement,setting,value
CCCCCC[P+](CCCCCC)(CCCCCC)Cc1ccc(Oc2ccc(C[P+](CCCCCC)(CCCCCC)CCCCCC)cc2)cc1.[Br-].[Br-],Activity,[1],Active
same,Activity,[2],Active
same,pEC50,[3],7.39
same,Activity,[4],Active
same,pEC50,[5],4.66
same,Ratio EC50,[6],1.1
same,selectivity ratio,[7],9
same,pEC50,[8],7.35
same,selectivity ratio,[9],593
same,Activity,[10],inactive
same,pEC50,[11],7.43
same,pKi,[12],5.14
same,pKi,[13],4.28
same,pEC50,[14],6.96
same,Activity,[15],Active
same,Ratio EC50,[16],1.2
same,pEC50,L6,5.99

# Source: ChEMBL document CHEMBL2040794, “Synthesis and structure-activity analysis of new phosphonium salts with potent activity against African trypanosomes” (J Med Chem, 2012)
